{
  "source": "paper PMC7105014",
  "about": "(Journal of Functional Foods, 2011)",
  "key": {"[1]": {"target": "α-glucosidase", "conditions": "read-out: IC50 against α-glucosidase; ref Hakamata et al., 2006; cited from earlier work"}, "[2]": {"target": "HCV NS3/4A protease (Hepatitis C virus genotype 1a, UniProt P27958)", "sequence (P27958 1027-1657 limits assumed)": "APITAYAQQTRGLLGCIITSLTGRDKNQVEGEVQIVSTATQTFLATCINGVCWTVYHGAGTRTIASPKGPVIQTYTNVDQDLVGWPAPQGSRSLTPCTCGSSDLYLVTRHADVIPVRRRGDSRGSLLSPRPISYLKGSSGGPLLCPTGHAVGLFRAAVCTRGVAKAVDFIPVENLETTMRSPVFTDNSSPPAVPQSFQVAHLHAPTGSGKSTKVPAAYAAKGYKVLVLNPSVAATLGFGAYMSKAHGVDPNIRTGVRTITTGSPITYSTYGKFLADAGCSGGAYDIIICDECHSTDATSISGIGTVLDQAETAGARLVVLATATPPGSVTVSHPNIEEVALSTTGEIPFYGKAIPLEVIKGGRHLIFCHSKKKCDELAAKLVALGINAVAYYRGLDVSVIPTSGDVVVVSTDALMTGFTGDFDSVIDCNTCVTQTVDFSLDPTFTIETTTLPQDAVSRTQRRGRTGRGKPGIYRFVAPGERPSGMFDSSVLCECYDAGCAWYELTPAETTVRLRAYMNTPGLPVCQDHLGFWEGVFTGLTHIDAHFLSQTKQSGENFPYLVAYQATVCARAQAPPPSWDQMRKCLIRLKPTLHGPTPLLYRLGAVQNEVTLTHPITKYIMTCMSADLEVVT", "sequence (P27958 1658-1711 partner limits assumed)": "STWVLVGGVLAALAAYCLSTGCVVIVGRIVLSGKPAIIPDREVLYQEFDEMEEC", "experiment": "HCV NS3/4A protease inhibition", "format": "biochemical", "method_in_brief": "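Test compound in DMSO was mixed with HCV NS3/4A protease solution (0.5 μg/ml; SensoLyte 520 kit). The reaction was started with substrate diluted 100× from a DMSO stock. After 30 min at room temperature, fluorescence was read (ex 485/em 535 nm) and corrected with a substrate blank. % inhibition was taken against a compound-free control. IC50 came from concentration–inhibition curves, with embelin as reference inhibitor.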"}},
  "data": [
    {"smiles": "Oc1cc(O)c2c(c1)O[C@H](c1ccc(O)c(O)c1)[C@@H](O)C2", "note": "[(+)-catechin]", "values": [
      {"measurement": "IC50", "setting": "[1]", "value": "> 500", "unit": "µM"}
    ]},
    {"smiles": "CCCCCCCCCCCC1=C(O)C(=O)C=C(O)C1=O", "note": "[Embelin, embelin]", "values": [
      {"measurement": "IC50", "setting": "[2]", "value": 10.2, "unit": "µM"}
    ]}
  ]
}
